Results published in ChEMBL document CHEMBL4118021, “Studies of TAK1-centered polypharmacology with novel covalent TAK1 inhibitors” (Bioorg Med Chem, 2017).
Each block holds one compound with its values, some of them ahead of it. The source made the active and inactive calls. No cut-off for these calls is given here.

Tests used:
[1] = target: Dual specificity mitogen-activated protein kinase kinase 1 (Homo sapiens) (UniProt Q02750); assay: Inhibition of full length human MEK1 (1 to 393 residues) expressed in mammalian expression system assessed as enzyme activity at 10 uM by KINOMEScan assay relative to control; parameters: scale not given: the % may be the effect or the level left
Sequence of Dual specificity mitogen-activated protein kinase kinase 1 (Homo sapiens) (Q02750 whole entry, the tested form may be a part): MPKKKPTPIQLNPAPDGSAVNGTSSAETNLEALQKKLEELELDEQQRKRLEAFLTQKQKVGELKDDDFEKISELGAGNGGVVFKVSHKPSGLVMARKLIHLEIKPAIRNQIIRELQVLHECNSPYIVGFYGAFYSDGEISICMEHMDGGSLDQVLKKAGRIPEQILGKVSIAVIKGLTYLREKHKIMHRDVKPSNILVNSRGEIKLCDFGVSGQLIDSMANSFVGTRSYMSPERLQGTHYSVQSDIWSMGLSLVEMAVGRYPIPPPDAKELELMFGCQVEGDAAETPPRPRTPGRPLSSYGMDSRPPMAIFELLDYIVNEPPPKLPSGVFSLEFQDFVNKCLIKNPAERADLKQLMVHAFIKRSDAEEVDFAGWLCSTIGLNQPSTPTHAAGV
Outline: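 In vitro ATP-site competition binding assay (KinomeScan) across a panel of 456 kinases. Compound was tested at 1 and 10 μM. The read-out is the binding inhibition score relative to control.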

[2] = target: Mast/stem cell growth factor receptor Kit (Homo sapiens) (UniProt P10721); assay: Inhibition of human KIT (571 to 952 residues) expressed in bacterial expression system assessed as enzyme activity at 10 uM by KINOMEScan assay relative to control; parameters: scale not given: the % may be the effect or the level left
Sequence of Mast/stem cell growth factor receptor Kit (Homo sapiens) (P10721 whole entry, the tested form may be a part): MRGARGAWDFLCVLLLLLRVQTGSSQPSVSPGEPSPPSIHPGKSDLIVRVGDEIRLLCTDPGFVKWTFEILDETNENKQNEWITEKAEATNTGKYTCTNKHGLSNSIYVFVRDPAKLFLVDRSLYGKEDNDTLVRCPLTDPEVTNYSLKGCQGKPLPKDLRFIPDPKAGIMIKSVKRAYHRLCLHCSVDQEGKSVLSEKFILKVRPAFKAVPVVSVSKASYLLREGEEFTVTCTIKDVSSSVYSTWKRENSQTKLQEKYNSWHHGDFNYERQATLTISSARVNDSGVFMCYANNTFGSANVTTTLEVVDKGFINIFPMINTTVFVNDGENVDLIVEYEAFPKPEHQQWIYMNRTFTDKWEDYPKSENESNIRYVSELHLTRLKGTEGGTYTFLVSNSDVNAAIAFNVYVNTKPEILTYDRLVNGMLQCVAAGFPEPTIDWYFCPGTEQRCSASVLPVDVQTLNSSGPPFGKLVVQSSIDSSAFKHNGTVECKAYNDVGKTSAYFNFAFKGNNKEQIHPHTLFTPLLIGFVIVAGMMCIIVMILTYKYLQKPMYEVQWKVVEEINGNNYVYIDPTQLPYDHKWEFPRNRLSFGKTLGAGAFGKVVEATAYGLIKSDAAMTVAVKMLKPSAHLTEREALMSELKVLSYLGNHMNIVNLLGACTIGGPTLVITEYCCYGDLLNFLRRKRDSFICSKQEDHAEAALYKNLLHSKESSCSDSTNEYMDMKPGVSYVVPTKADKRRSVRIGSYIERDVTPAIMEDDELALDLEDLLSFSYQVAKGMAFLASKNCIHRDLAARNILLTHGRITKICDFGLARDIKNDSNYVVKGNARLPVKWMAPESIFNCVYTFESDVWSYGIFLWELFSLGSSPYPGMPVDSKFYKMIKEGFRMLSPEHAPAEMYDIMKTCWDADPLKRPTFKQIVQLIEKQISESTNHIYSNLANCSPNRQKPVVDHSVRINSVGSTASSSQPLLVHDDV
Outline: (§1)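 In vitro ATP-site competition binding assay across a panel of 456 kinases, with compound tested at 1 and 10 μM.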

[3] = target: Platelet-derived growth factor receptor beta (Homo sapiens) (UniProt P09619); assay: Inhibition of human PDGFRB (582 to 1009 residues) expressed in bacterial expression system assessed as enzyme activity at 1 uM by KINOMEScan assay relative to control; parameters: scale not given: the % may be the effect or the level left; outline: as §1
Sequence of Platelet-derived growth factor receptor beta (Homo sapiens) (P09619 whole entry, the tested form may be a part): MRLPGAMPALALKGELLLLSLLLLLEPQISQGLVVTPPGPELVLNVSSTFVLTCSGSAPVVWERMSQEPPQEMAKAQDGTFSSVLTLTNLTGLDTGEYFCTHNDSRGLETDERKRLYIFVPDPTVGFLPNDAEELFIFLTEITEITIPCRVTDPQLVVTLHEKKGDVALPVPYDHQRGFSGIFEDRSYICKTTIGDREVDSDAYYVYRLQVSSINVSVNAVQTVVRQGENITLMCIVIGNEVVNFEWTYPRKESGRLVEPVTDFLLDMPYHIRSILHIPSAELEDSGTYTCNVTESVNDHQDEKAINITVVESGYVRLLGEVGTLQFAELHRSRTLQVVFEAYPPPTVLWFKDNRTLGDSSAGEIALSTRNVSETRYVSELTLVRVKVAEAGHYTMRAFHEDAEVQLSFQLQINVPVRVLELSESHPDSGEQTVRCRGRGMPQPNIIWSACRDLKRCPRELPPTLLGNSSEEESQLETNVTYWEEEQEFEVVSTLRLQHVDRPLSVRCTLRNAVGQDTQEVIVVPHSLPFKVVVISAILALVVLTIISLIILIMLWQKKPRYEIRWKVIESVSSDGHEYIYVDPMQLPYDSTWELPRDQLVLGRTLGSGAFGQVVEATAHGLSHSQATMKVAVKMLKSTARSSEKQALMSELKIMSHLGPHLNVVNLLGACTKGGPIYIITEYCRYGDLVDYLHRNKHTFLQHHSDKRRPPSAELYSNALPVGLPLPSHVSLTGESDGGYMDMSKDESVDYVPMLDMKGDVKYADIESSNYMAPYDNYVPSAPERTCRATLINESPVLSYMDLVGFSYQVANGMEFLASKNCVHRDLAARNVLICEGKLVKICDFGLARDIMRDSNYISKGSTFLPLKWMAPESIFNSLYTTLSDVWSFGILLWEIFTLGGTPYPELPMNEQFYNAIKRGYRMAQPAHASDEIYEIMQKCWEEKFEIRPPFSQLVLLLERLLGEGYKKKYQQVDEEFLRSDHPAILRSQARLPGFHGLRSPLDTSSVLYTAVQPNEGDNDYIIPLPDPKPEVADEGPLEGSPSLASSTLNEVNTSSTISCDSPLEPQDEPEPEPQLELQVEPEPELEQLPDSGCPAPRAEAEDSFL

[4] = target: Histone H2B type 2-F (Homo sapiens) (UniProt Q5QNW6); assay: Binding affinity to HIST2H2BF in human NCI-H23 cells at 1 uM by mass spectrometry based pull down assay; type: cell-based
[5] = target: 80S Ribosome (Homo sapiens) (UniProt P08865+P42677+P62753+P15880+P23396+P61247+P62701+P22090+P46782+P62081+P62241+P46781+P46783+P62280+P25398+P62277+P62263+P62841+P62244+P62249+P08708+P62269+P39019+P60866+P63220+P62266+P62847+P62851+P62854+P62979+P62857+P62273+P62861+P39023+P36578+P46777+Q02878+P18124+P62424+P62917+P32969+P27635+P62906+P62913+P30050+P26373+P40429+P50914+P61313+P18621+Q07020+Q02543+P84098+P46778+P35268+P62829+P62750+P83731+P61254+P61353+P46776+P46779+P47914+P62888+P62899+P62910+P49207+P42766+P18077+Q9Y3U8+P83881+P61927+P61513+P63173+P62891+P62945+P05388+P05386); assay: Binding affinity to RPL31 in human NCI-H23 cells at 1 uM by mass spectrometry based pull down assay; type: cell-based
[6] = target: Casein kinase II subunit beta (Homo sapiens) (UniProt P67870); assay: Binding affinity to CSNK2B in human NCI-H23 cells at 1 uM by mass spectrometry based pull down assay; type: cell-based
Sequence of Casein kinase II subunit beta (Homo sapiens) (P67870 whole entry): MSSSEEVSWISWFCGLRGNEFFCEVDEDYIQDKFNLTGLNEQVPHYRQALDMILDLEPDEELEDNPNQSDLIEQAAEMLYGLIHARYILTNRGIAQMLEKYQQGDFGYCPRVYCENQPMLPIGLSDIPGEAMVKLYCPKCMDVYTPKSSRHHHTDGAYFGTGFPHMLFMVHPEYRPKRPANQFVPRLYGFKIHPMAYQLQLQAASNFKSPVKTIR

[7] = target: Citrate synthase, mitochondrial (Homo sapiens) (UniProt O75390); assay: Binding affinity to CS in human NCI-H23 cells at 1 uM by mass spectrometry based pull down assay; type: cell-based
Sequence of Citrate synthase, mitochondrial (Homo sapiens) (O75390 whole entry): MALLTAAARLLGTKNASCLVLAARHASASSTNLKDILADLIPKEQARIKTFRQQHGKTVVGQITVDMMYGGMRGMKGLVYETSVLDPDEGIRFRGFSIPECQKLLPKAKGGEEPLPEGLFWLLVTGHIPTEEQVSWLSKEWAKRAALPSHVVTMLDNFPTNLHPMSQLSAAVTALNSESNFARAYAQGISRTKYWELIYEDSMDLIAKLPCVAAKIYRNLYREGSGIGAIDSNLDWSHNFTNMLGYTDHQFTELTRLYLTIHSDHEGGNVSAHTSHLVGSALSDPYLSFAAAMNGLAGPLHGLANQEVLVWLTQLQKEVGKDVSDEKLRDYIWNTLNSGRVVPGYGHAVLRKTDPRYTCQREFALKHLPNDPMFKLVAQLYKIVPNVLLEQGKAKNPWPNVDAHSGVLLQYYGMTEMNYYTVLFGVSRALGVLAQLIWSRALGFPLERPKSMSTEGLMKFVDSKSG

[8] = target: Jupiter microtubule associated homolog 2 (Homo sapiens) (UniProt Q9H910); assay: Binding affinity to HN1L in human NCI-H358 cells at 1 uM by mass spectrometry based pull down assay; type: cell-based
[9] = target: Aspartyl aminopeptidase (Homo sapiens) (UniProt Q9ULA0); assay: Binding affinity to DNPEP in human NCI-H23 cells at 1 uM by mass spectrometry based pull down assay; type: cell-based
[10] = target: Mitogen-activated protein kinase 3 (Homo sapiens) (UniProt P27361); assay: Binding affinity to MAPK3 in human NCI-H358 cells at 1 uM by mass spectrometry based pull down assay; type: cell-based
[11] = target: Dual specificity mitogen-activated protein kinase kinase 2 (Homo sapiens) (UniProt P36507); assay: Binding affinity to MAP2K2 in human NCI-H23 cells at 1 uM by mass spectrometry based pull down assay; type: cell-based
Sequence of Dual specificity mitogen-activated protein kinase kinase 2 (Homo sapiens) (P36507 whole entry): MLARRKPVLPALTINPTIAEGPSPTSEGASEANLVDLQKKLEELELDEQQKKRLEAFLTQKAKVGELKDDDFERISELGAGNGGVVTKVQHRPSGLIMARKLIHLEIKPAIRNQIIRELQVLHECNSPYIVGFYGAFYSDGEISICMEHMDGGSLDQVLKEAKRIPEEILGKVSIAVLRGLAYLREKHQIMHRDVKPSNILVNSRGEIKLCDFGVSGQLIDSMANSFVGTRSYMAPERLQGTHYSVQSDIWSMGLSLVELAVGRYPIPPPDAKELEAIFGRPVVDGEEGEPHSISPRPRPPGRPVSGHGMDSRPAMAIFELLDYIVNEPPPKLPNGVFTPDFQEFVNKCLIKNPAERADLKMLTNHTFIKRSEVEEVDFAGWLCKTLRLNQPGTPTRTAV

[12] = target: Thioredoxin-like protein 1 (Homo sapiens) (UniProt O43396); assay: Binding affinity to TXNL1 in human NCI-H23 cells at 1 uM by mass spectrometry based pull down assay; type: cell-based
Sequence of Thioredoxin-like protein 1 (Homo sapiens) (O43396 whole entry): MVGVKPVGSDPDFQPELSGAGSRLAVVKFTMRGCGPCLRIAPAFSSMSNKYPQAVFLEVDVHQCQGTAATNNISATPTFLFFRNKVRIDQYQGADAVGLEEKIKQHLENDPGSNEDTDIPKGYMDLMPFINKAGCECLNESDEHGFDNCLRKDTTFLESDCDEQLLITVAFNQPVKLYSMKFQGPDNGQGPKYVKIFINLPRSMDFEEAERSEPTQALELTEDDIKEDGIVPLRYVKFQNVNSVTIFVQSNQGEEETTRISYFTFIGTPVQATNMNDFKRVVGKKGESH

[13] = target: Carbonyl reductase [NADPH] 1 (Homo sapiens) (UniProt P16152); assay: Binding affinity to CBR1 in human NCI-H358 cells at 1 uM by mass spectrometry based pull down assay; type: cell-based
Sequence of Carbonyl reductase [NADPH] 1 (Homo sapiens) (P16152 whole entry): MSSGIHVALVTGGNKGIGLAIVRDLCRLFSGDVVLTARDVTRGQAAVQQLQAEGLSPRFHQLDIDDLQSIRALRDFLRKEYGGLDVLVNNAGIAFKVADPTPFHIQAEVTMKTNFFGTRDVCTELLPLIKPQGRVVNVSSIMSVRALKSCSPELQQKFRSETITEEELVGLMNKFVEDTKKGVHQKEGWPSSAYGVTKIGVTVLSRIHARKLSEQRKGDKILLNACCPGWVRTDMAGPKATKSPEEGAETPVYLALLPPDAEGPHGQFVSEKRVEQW

[14] = target: Vasodilator-stimulated phosphoprotein (Homo sapiens) (UniProt P50552); assay: Binding affinity to VASP in human NCI-H23 cells at 1 uM by mass spectrometry based pull down assay; type: cell-based
[15] = target: Pyrroline-5-carboxylate reductase 2 (Homo sapiens) (UniProt Q96C36); assay: Binding affinity to PYCR2 in human NCI-H23 cells at 1 uM by mass spectrometry based pull down assay; type: cell-based
Sequence of Pyrroline-5-carboxylate reductase 2 (Homo sapiens) (Q96C36 whole entry): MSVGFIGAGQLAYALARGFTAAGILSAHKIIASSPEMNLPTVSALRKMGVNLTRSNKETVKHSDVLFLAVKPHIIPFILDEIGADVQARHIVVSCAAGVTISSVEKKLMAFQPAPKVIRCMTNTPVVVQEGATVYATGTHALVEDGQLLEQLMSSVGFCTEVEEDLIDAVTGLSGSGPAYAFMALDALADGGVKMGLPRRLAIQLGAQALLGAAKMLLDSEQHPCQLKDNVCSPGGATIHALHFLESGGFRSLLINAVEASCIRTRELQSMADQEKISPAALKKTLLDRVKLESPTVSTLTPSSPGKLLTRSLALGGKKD

[16] = target: Heterogeneous nuclear ribonucleoprotein H2 (Homo sapiens) (UniProt P55795); assay: Binding affinity to HNRNPH2 in human NCI-H23 cells at 1 uM by mass spectrometry based pull down assay; type: cell-based
Sequence of Heterogeneous nuclear ribonucleoprotein H2 (Homo sapiens) (P55795 whole entry): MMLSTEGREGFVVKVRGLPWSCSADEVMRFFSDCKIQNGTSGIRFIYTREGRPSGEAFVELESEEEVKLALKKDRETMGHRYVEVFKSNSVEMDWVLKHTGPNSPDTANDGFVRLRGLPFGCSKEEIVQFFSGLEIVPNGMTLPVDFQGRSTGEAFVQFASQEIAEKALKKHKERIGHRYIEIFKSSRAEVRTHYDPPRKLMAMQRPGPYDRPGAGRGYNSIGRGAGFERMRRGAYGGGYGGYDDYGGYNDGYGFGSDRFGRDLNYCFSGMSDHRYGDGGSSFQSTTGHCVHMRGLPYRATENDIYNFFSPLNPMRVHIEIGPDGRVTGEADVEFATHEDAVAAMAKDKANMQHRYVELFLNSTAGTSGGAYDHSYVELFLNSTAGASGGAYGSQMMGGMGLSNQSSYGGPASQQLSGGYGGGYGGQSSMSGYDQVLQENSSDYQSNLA

[17] = target: NUAK family SNF1-like kinase 2 (Homo sapiens) (UniProt Q9H093); assay: Inhibition of NuaK2 in human SKCO1 cells at 1 uM after 4 hrs using biotin labeled LVAIKSIR probe by mass-spectrometric analysis relative to control; type: cell-based
[18] = target: T1, Mitogen-activated protein kinase kinase kinase 7 (Homo sapiens) (UniProt O43318); assay: Inhibition of biotin-labeled N-(2-(2-(2-(2-(4-(4-((4-((2-Acrylamidophenyl)amino)-5-chloropyrimidin-2-yl)amino)phenyl)piperazin-1-yl)ethoxy)ethoxy)ethoxy)ethyl)-5-((3aS,4S,6aR)-2-oxohexahydro-1H-thieno[3,4-d]imidazol-4-yl)pentanamide probe binding to TAK1 in human NCI-H358 cells at 10 uM after 6 hrs by immunoblot based competitive pull down assay; type: cell-based
T1 sequence (whole entry): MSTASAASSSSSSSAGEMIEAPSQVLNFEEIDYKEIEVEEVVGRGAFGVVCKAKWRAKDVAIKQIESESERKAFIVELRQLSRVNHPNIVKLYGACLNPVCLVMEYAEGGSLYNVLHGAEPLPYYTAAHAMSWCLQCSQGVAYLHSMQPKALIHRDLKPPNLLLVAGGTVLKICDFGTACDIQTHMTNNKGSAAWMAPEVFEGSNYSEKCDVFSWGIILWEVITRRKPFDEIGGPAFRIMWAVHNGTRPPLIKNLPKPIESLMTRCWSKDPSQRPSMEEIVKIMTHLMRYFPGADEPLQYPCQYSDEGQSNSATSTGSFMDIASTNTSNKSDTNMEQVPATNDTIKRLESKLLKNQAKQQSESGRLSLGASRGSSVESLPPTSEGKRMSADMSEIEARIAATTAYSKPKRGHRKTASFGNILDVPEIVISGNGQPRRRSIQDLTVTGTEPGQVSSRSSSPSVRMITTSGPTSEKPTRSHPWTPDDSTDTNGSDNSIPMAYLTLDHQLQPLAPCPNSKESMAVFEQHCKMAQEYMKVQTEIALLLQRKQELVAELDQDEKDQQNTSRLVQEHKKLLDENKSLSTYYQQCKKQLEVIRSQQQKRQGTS
Outline: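 H358 cells given 1 or 10 μM compound for 6 h, medium removed, cells rinsed twice with cold PBS and lysed in MPER buffer. Lysates incubated overnight at 4 °C with 1 μM biotinylated covalent probe, captured on streptavidin beads, and TAK1 recovery assessed by immunoblotting with anti-TAK1 antibody.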

Structure (SMILES): COc1cc(O)c2c(c1)/C=C/C[C@H](O)[C@H](O)C(=O)/C=C\C[C@H](C)OC2=O
Activity [1]: 0.05%
Activity [2]: 0.6%
Activity [3]: 1.5%

Activity [4]: Active
Activity [5]: Active
Activity [6]: Active
Activity [7]: Active
Activity [8]: Active
Activity [9]: Active
Activity [10]: Active
Activity [11]: Active
Activity [12]: Active
Activity [13]: Active
Activity [14]: Active
Activity [15]: Active
Activity [16]: Active
Structure (SMILES): C=CC(=O)Nc1ccccc1Nc1nc(Nc2ccc(N3CCN(CCOCCOCCOCCNC(=O)CCCC[C@@H]4SC[C@@H]5NC(=O)N[C@@H]54)CC3)cc2)ncc1Cl

Structure (SMILES): C=CC(=O)Nc1ccccc1Nc1nc(Nc2ccc(N3CCN(C)CC3)cc2)ncc1Cl
inhibition [17]: 53.3%

Structure (SMILES): C=CC(=O)Nc1ccccc1Oc1nc(Nc2cnn(CCOC)c2)ncc1Cl
inhibition [18]: Active
